Shown are actives, neighbours in structure and some others; about 3.5% of the full set was active somewhere.
RGS4 inh: RGS4 inhibitors, primary screen, cell-based, HEK293 M3R inducible RGS4, calcium flux. B-score at 10 µM. 0.45% of 310,000 active. Fluo-4 calcium flux; stronger effect = higher value; triggered by carbachol at its EC20;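 active = B-score, a plate-corrected calcium signal, over three deviations above library mean, with baseline fluorescence within five deviations of library mean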;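 note: RGS4 expression induced by doxycycline in cells with stable M3 receptor; B-score is computed from the integrated fluorescence ratio over baseline after carbachol; higher B-score means a larger calcium signal and so more RGS4 inhibition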
Target sequence (P49798 whole entry, looked up): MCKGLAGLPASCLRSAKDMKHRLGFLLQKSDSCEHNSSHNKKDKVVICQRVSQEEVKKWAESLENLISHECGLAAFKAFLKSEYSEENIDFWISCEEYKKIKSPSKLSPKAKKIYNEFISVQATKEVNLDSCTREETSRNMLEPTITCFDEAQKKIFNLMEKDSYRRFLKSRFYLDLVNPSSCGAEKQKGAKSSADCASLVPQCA
MrgX1 ag: agonists of human MrgX1 receptor, primary screen, HEK293 cells, Fluo-4 calcium flux | 0.44% of 310,000 active | Fluo-4 calcium fluorescence, agonist mode; stronger effect = higher value | Mas-related G-protein coupled receptor member X1 (Homo sapiens), Q96LB2 | B-score at 10 µM;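 active = calcium response B-score plate-corrected fluorescence ratio at least 3 library SD, with starting fluorescence B-score inside 5 SD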
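Material: MrgX1-expressing HEK293 cells; input: 15,000 cells per well; doses: test compound given as first of three sequential additions; schedule: overnight plating before 1 h dye loading; technique: Fluo-4 NW calcium-flux fluorescence, kinetic read; evaluation: baseline-normalised fluorescence change ratio, B-scored; control set: plate-wise positive and negative controls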
MrgX1 antagonist: antagonists of human MrgX1 receptor, primary screen, HEK293 cells, Fluo-4 calcium flux; B-score at 10 µM; Mas-related G-protein coupled receptor member X1 (Homo sapiens), Q96LB2; 1.3% of 310,000 active; BAM8-22 antagonism; stronger effect = lower value;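 active = calcium-response B-score plate-corrected more than 3 library SD below zero, starting fluorescence within 5 deviations, no agonist response on first addition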;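 note: peak minus trough fluorescence over baseline after final BAM8-22 challenge near maximal dose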
RGS4 pot: RGS4 potentiators or activators, primary screen, cell-based, HEK293 M3R inducible RGS4, calcium flux. carbachol calcium flux Fluo4; stronger effect = lower value. B-score at 10 µM. 0.92% of 310,000 active;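 active = B-score of the integrated calcium signal more than 4 SD below the library mean, with starting fluorescence not abnormally high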;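 note: negative B-score means reduced calcium response which marks RGS4 activation or potentiation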
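Assay system: Inducible-RGS4 HEK293 cells carrying M3 receptor | Schedule: Compound preincubation 20 min at room temperature before agonist | Signal: Kinetic calcium fluorescence imaging with Fluo4-AM dye, 2 µM | Read-out basis: B score from integrated fluorescence ratio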
MrgX1 allo act: positive allosteric modulators of MrgX1, primary screen, HEK293 cells, Fluo-4 calcium flux. Mas-related G-protein coupled receptor member X1 (Homo sapiens), Q96LB2. FDSS; stronger effect = higher value. B-score at 10 µM. 0.63% of 310,000 active. AID 588675, 2011;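 active = plate-corrected calcium response at least 3 library SD above typical, normal starting fluorescence, not activating the receptor alone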;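 note: compound read alongside a low EC10 to EC30 dose of BAM8-22 agonist; peak minus trough fluorescence over baseline measured at the second addition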
* hit, by the source's call; i = inactive; . = not tested or not shown.

SMILES	RGS4 inh	MrgX1 ag	MrgX1 antagonist	RGS4 pot	MrgX1 allo act
CCOc1ccc(NC(=O)CC2C(=O)NCCN2C(=O)Nc2ccccc2)cc1 (stereo not drawn)	i	i	i	i	i
O=c1c2ccccc2nc(/C=C/c2ccc(O)cc2)n1CCc1ccccc1	i	i	i	i	i
CN(Cc1nccn1C)C(=O)CC1C(=O)NCCN1Cc1cccc(Oc2ccccc2)c1 (stereo not drawn)	i	i	-5.17*	i	i
Cc1ccc(-n2nc3ccc(NC(=O)/C=C/c4ccco4)cc3n2)cc1	i	i	-6.28*	i	i
CC1=NN(c2ccccc2)C(=O)/C1=C/c1cccc(C)c1	i	i	i	i	i
CC(=O)Nc1sc(N/N=C/c2ccc(C)cc2)nc1-c1ccc(C)cc1	i	i	i	i	i
COCCN=c1scc(-c2ccco2)n1/N=C/c1ccc(O)c(O)c1O	.	i	i	.	i
OCC[C@H]1C[C@H](O)[C@@H](O)[C@]2(CCCc3ccccc3O2)O1	.	i	i	.	i
CCc1ccc(NC(=O)C(=O)NCC2CCCN2S(=O)(=O)c2ccccc2)cc1 (stereo not drawn)	i	i	i	i	i
Cc1cc(/C=C\c2ccc3cc(N(C)C)ccc3[n+]2C)c(C)n1-c1ccccc1	.	i	-9.69*	.	i
COc1cc(CC(=O)NCCCc2ccccc2)cc(OC)c1OC	i	i	i	i	i
COc1ccc(/C=C2/C(=O)N(c3ccccc3)N=C2C)cc1	i	i	i	i	i
CCOc1ccc(S(=O)(=O)Nc2ccc(C(=O)NCC(C)(C)N3CCOCC3)cc2)cc1	i	i	-4.93*	i	i
COc1cc(N(C(=O)Cc2cccs2)C(C(=O)NC2CCCCC2)c2ccc(C)cc2)ccc1-n1cnnn1 (stereo not drawn)	i	i	-6.32*	i	i
C=CCn1c(=O)c(C(=O)NCCNCC)c(O)c2ccccc21	i	i	i	i	i
COc1ccc(CNC(=O)C(C#N)c2nc3ccccc3nc2N2CCCC2)cc1 (stereo not drawn)	i	i	-5.07*	i	i
Cc1ccc(C2=NC3(CCCC3)NC2=S)cc1	i	i	i	i	i
COC(=O)c1cc(OC)c(OC)cc1NC(=S)N1CCN(C)CC1	i	i	i	i	i
N#C/C(=N\Nc1ccc(S(=O)(=O)N2CCc3ccccc32)cc1)C(N)=S	i	i	i	i	i
CC(C)Sc1nc(N2CCCC2)c2c(c1C#N)CC(C)(C)OC2	i	i	i	-7.22*	i
O=C(NC1CCN(Cc2ccccc2)CC1)c1ccccc1OCc1ccccc1Cl	i	i	i	i	10.2*
Cc1cc(NC(=O)CSc2nnc(-c3cccs3)n2N)no1	i	i	i	i	i
COc1ccc(S(=O)(=O)c2c(N)n(Cc3ccco3)c3nc4ccccc4nc23)cc1	i	i	-5.51*	i	i
CCCCn1c(Cc2ccccc2)n[nH]c1=S	i	i	i	-7.4*	i
COc1ccc(NC(=O)CCC(=O)Nc2nnc(C3CCCCC3)s2)c(OC)c1	i	i	i	i	i
Cc1cc(-n2c(C)cc(C(=O)CSc3ncnc4ccccc34)c2C)no1	i	i	-4.7*	i	i
NS(=O)(=O)OCc1ccc(C(F)(F)F)cc1	i	i	i	i	i
CCc1ccc2oc(C(=O)NCC(c3ccc(OC)cc3)N3CCCCC3)c(C)c2c1 (stereo not drawn)	i	i	i	-8.13*	i

Compound activity deposited in PubChem BioAssay by Johns Hopkins Ion Channel Center.
